According to ChEMBL document CHEMBL1221338, “New antitumoral agents I: In vitro anticancer activity and in vivo acute toxicity of synthetic 1,5-bis(4-hydroxy-3-methoxyphenyl)-1,4-pentadien-3-one and derivatives” (Bioorg Med Chem, 2010):

Columns and labels:
PC-3 = test: Antitumor activity against human PC3 cells after 48 hrs by SRB assay; type: functional, cell-based; conditions: PC-3, 48 h
How it was run: (§1)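 Human tumor lines in medium with 5% FBS and gentamicin, exposed in 96-well plates to four concentrations given in DMSO for 48 h at 37 °C, 5% CO₂. Cells fixed with trichloroacetic acid (added as 50% solution) for 30 min at 4 °C, washed, dried, stained with sulphorhodamine B. Protein content read at 540 nm.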

MCF7 = test: Antitumor activity against human MCF7 cells after 48 hrs by SRB assay; type: functional, cell-based; conditions: MCF7, 48 h; how it was run: as §1
OVCAR-3 = test: Antitumor activity against human OVCAR-3 cells after 48 hrs by SRB assay; type: functional, cell-based; conditions: OVCAR-3, 48 h; how it was run: as §1
[1] = Antitumor activity against human NCI/ADR cells after 48 hrs by SRB assay; type: functional, cell-based; conditions: NCI/ADR-RES; how it was run: as §1
K562 = test: Antitumor activity against human K562 cells after 48 hrs by SRB assay; type: functional, cell-based; conditions: K562, 48 h; how it was run: as §1
UACC-62 = test: Antitumor activity against human UACC62 cells after 48 hrs by SRB assay; type: functional, cell-based; conditions: UACC-62, 48 h; how it was run: as §1
NCI-H460 = test: Antitumor activity against human NCI-H460 cells after 48 hrs by SRB assay; type: functional, cell-based; conditions: NCI-H460, 48 h; how it was run: as §1
HT-29 = test: Antitumor activity against human HT-29 cells after 48 hrs by SRB assay; type: functional, cell-based; conditions: HT-29, 48 h; how it was run: as §1
[2] = Antitumor activity against human 786-O cells after 48 hrs by SRB assay; type: functional, cell-based; conditions: 786-0, 48 h; how it was run: as §1
[3] = Toxicity in Swiss albino mouse for 14 days; type: organism-based; conditions: in vivo
How it was run: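 Male albino Swiss mice (~25 g; 20 animals split equally into treated and control groups), acclimatised at least 7 days and fasted 12 h. Single intraperitoneal dose of 1, 2.5 or 5 g/kg body weight. Deaths and signs of toxicity observed for at least 14 days. LD50 by Litchfield and Wilcoxon's method; OECD425 protocol.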

L1210 = test: Antiproliferative activity against mouse L1210 cells after 24 hrs by MTT assay; type: functional, cell-based; conditions: L1210, 24 h
How it was run: (§2)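 Murine tumor cells grown to confluence, then exposed for 24 h to a range of concentrations diluted in Miglyol 810, with a Miglyol-only diluent control. MTT (5 mg/ml stock) added for 3 h at 37 °C, 5% CO₂. Plates centrifuged, supernatant removed, formazan dissolved in DMSO, absorbance read at 540 nm.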

B16-F10 = test: Antiproliferative activity against mouse B16F10 cells after 24 hrs by MTT assay; type: functional, cell-based; conditions: B16-F10, 24 h; how it was run: as §2
[4] = Antiproliferative activity against mouse macrophages after 24 hrs by MTT assay; type: cell-based; conditions: Macrophage
How it was run: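 Peritoneal macrophages lavaged from anesthetized normal Balb-C mice with heparinized saline. Cells pelleted, resuspended in RPMI-1640 with 10% FBS at 10⁶/ml, plated, and exposed for 24 h to compound dilutions in Miglyol 810, with a diluent control. MTT (5 mg/ml stock) for 3 h at 37 °C, formazan dissolved in DMSO, read at 540 nm.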

Compound | IC50 (PC-3) | IC50 (MCF7) | IC50 (OVCAR-3) | IC50 [1] | IC50 (K562) | IC50 (UACC-62) | IC50 (NCI-H460) | IC50 (HT-29) | IC50 [2] | LD50 at 336 h [3] | IC50 (L1210) | IC50 (B16-F10) | IC50 [4]
COc1cc(/C=C/C(/C=C/c2ccc(O)c(OC)c2)=C(C#N)C#N)ccc1O | 4.25 µM | 5.24 µM | 115 µM | 2.97 µM | 7.59 µM | 3.34 µM | 6.89 µM | 3.37 µM | 7.14 µM |  |  |  | 
COc1cc(/C=C/C(=O)/C=C/c2ccc(OCC=C(C)C)c(OC)c2)ccc1OCC=C(C)C | 60.5 µM | 18.2 µM | 30.3 µM | 7.22 µM | 4.8 µM | 30.6 µM | 34.1 µM | 4.04 µM | 7.87 µM |  |  |  | 
COc1ccc(/C=C/C(=O)/C=C/c2ccc(OC)c(OC)c2)cc1OC | 2.32 µM | 2 µM | 2.32 µM | 2.37 µM | 1.83 µM | 2.12 µM | 1.86 µM | 2.43 µM | 3.36 µM |  |  |  | 
COc1cc(/C=C/C(=O)/C=C/c2ccc(OC(C)=O)c(OC)c2)ccc1OC(C)=O | 0.95 µM | 1.09 µM | 1.39 µM | 3.12 µM | 1.41 µM | 4.31 µM | 1.7 µM | 1.48 µM | 0.66 µM | 3680 mg/kg | 246 µM | 220 µM | 275 µM
COc1cc(/C=C/C(=O)/C=C/c2ccc(O)c(OC)c2)ccc1O | 1.25 µM | 0.12 µM | 2.2 µM | 0.83 µM | 1.84 µM | 0.09 µM | 1.53 µM | 2.3 µM | 1.99 µM | 8540 mg/kg | 56.1 µM | 21.5 µM | 51.8 µM
